# Published values pooled from the literature.
# Compare with care: the assays were run in different laboratories.
# KDR: Vascular endothelial growth factor receptor 2 (KDR, Homo sapiens, UniProt P35968)
# PIP5K1A: Phosphatidylinositol 4-phosphate 5-kinase type-1 alpha (PIP5K1A, Homo sapiens, UniProt Q99755)
Structure (SMILES),target,assay,setting,quantity,result
COc1ccc(-c2cc(=O)c3c(O)cc(O[C@@H]4O[C@H](CO[C@@H]5O[C@@H](C)[C@H](O)[C@@H](O)[C@H]5O)[C@@H](O)[C@H](O)[C@H]4O)cc3o2)cc1O,KDR,"enzyme activity, inhibitor, TR-FRET",40 µM,inhibition,51.5%
CC(=O)/C=C/C=C(C)/C=C/C1=C(C)CC(O)CC1(C)C (stereo in doubt),"D14 (Oryza sativa, UniProt Q10QA5)","thermal stability, DSF",10 µM,ΔTm,2.75 °C
Cc1cc(O)c(-c2ccc([C@@H](C)CN(C)C)cc2)c2c1[nH]c(=O)c1sccc12,"Serine/threonine-protein kinase Nek4 (NEK4, Homo sapiens, UniProt P51957)","enzyme activity, inhibitor",0.1 µM,inhibition,0.965%
CCN1/C(=C/C(C)=O)Sc2ccc(F)cc21,"Vasopressin V1b receptor (AVPR1B, Homo sapiens, UniProt P47901)","ligand displacement, radioligand",10 µM,inhibition,2.63%
CC(C)c1ccc(Sc2ccc3nnc(C(F)(F)F)n3n2)cc1,"Glutamate NMDA receptor; Grin1/Grin2a (Grin1/Grin2a, Rattus norvegicus, UniProt P35439+Q00959)","ion current, two-electrode voltage clamp","30 µM, oocytes",remaining activity,97%
CC1=C(/C=C/C(C)=C/C=C/C(C)=C/C=C/C=C(C)/C=C/C=C(C)/C=C/C2=C(C)CCCC2(C)C)C(C)(C)CCC1,KDR,"enzyme activity, inhibitor, TR-FRET",40 µM,inhibition,-6.3%
CC(=O)ON=C1C=CC(=C(C#N)c2ccccc2)C=C1,"Glycogen synthase kinase-3 beta (GSK3B, Homo sapiens, UniProt P49841)","enzyme activity, inhibitor, ADP detection",20 µM,activity vs control,82%
C1=C/COCc2cc(ccc2OCCN2CCCC2)Nc2nccc(n2)-c2cccc(c2)COC/1,"1-phosphatidylinositol 3-phosphate 5-kinase (PIKFYVE, Homo sapiens, UniProt Q9Y2I7)",cell-free assay,0.1 µM,remaining signal,17%
CNS(=O)(=O)c1ccc(Nc2ncc(C(F)(F)F)c(N3CCC[C@](C)(O)C3)n2)c(C)c1,PIP5K1A,"binding, competition with immobilised ligand",1 µM,remaining binding,100%
CCCCC(=O)Nc1ccc(-c2ccc3ncn(CCC)c(=O)c3c2)cn1,"Interleukin-1 receptor-associated kinase 3 (IRAK3, Homo sapiens, UniProt Q9Y616)","binding, competition with immobilised ligand",0.5 µM,remaining binding,99%
Cc1cc(S(=O)(=O)N[C@H]2CC[C@H](CN3CCN(c4ccc(C5CCC(=O)NC5=O)cc4F)CC3)CC2)ccc1Nc1ncc(C(F)(F)F)c(N2CCC[C@](C)(O)C2)n1 (stereo partly drawn),PIP5K1A,"binding, competition with immobilised ligand",1 µM,remaining binding,70%
COc1ccc2oc(-c3ccc4nc(N)oc4c3)c/c(=N\c3ccccc3NC(=O)CCN)c2c1,"Activin receptor type-1-like (ACVRL1, Homo sapiens, UniProt P37023)",binding,1 µM,remaining binding,106%
